Experimental data as given in ChEMBL document CHEMBL4842395, “Design and Synthesis of Oleanolic Acid Trimers to Enhance Inhibition of Influenza Virus Entry” (ACS Med Chem Lett, 2021).
Numbered stars: 1 amine (or outer) side, 2 acyl side, 3 side chain; on linkers, the order of the positions; unused ones are H or OH. Bridge positions count the residues as written; N and C are the ends. Square brackets hold non-standard residues; d marks the D form. Peptide text beside a SMILES is read from it. I, II: the chains in the order shown. X1 = O=C(O)C1(OCCCCC(=O)[*:2])C[C@H](O)[C@@H](N[*:1])[C@H]([C@H](O)[C@H](O)CO)O1; X2 = O=C(NCCCCCCN[*:1])c1cc(C(=O)NCCCCCCN[*:2])cc(C(=O)NCCCCCCN[*:3])c1

Tests used:
Hemagglutinin = Hemagglutinin (Influenza A virus, UniProt B4URE7); assay: Inhibition of CM5 chip immobilized Influenza A virus (A/Viet Nam/1203/2004(H5N1)) HA by SPR method
[1] = Cytotoxicity against MDCK cells assessed as reduction in cell viability by CellTiter-Glo assay; type: cell-based, Canis lupus familiaris; conditions: dog
Method in brief: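 Viability of normal, uninfected MDCK cells measured by CellTiter-Glo. Medium containing 1% DMSO was the negative control. CC50 is the concentration that reduces viability by 50%.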

Influenza A virus [2] = assay: Antiviral activity against Influenza A virus (A/WSN/1933(H1N1)) infected in MDCK cells assessed as inhibition of virus-induced cytopathic effect at 100 uM measured after 40 hrs incubation by inverted microscpic imaging analysis; type: functional
Method in brief: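 MDCK cells infected with influenza A/WSN/33 (H1N1), with compounds at 100 μM. Viral CPE judged by direct microscopic observation. DMSO served as the negative control and oseltamivir phosphate as the positive control. Triplicate experiments, with standard deviations.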

Influenza B virus = assay: Antiviral activity against Influenza B virus (B/Sichuan/531/2018(Victoria)) infected in cells assessed as reduction in infected cells; type: functional, organism-based
[3] = Selectivity index, ratio of CC50 for MDCK cells to IC50 for antiviral activity against Influenza A virus (B/Sichuan/531/2018(Victoria)); type: toxicity; conditions: dog, read-out: Ratio CC50/IC50
Influenza A virus [4] = assay: Antiviral activity against Influenza A virus (A/WSN/1933(H1N1)) infected in MDCK cells assessed as suppression of M2 protein expression at early stage of infection measured after 2 hrs post infection by Western blot analysis; type: functional
Method in brief: (§1)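 Time-of-addition study in MDCK cells infected with A/WSN/33 (H1N1). Compound was present during one of five windows: 0–10, 0–2, 2–5, 5–8 or 8–10 h, corresponding to entry (0–2 h), replication/translation (2–8 h) and release (8–10 h). M2 and NP protein levels were compared with a DMSO control.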

Influenza A virus [5] = assay: Antiviral activity against Influenza A virus (A/WSN/1933(H1N1)) infected in MDCK cells assessed as s reduction in virus-induced cytopathic effect after 40 hrs incubation by CellTiter-Glo assay; type: functional, organism-based
Method in brief: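 CPE-based dose–response in MDCK cells infected with A/WSN/33 (H1N1), using the CellTiter-Glo viability read-out. Medium with 1% DMSO was the negative control and oseltamivir phosphate the positive control. IC50 is the concentration giving 50% inhibition of virus-induced CPE. Means of duplicate samples from three independent experiments.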

[6] = target: Hemagglutinin (Influenza A virus (A/Puerto Rico/8/1934(H1N1)), UniProt P03452); assay: Binding affinity to CM5 chip immobilized Influenza A virus (A/Michigan/45/2015) (H1N1)) hemagglutin assessed as dissociation constant by surface plasmon resonance assay
[7] = Selectivity ratio of CC50 for MDCK cells to IC50 for Influenza A virus A/WSN/33(H1N1) infected in MDCK cells; type: toxicity, cell-based; conditions: dog, read-out: Ratio CC50/IC50
Method in brief: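 Selectivity index calculated as CC50 (uninfected MDCK cells, CellTiter-Glo) divided by IC50 (inhibition of A/WSN/33 H1N1-induced CPE in MDCK cells).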

Influenza A virus [8] = assay: Antiviral activity against Influenza A virus (A/WSN/1933(H1N1)) infected in MDCK cells assessed as suppression of NP protein expression measured after 2 hrs post infection by Western blot analysis; type: functional; method in brief: as §1
[9] = Selectivity index, ratio of CC50 for MDCK cells to IC50 for antiviral activity against Influenza A virus (A/Hong Kong/4801/2014 (H3N2)); type: toxicity; conditions: dog, read-out: Ratio CC50/IC50
Influenza A virus [10] = assay: Antiviral activity against Influenza A virus (A/Hong Kong/4801/2014 (H3N2)) infected in cells assessed as reduction in infected cells; type: functional, organism-based

Sequence of Hemagglutinin (B4URE7 whole entry): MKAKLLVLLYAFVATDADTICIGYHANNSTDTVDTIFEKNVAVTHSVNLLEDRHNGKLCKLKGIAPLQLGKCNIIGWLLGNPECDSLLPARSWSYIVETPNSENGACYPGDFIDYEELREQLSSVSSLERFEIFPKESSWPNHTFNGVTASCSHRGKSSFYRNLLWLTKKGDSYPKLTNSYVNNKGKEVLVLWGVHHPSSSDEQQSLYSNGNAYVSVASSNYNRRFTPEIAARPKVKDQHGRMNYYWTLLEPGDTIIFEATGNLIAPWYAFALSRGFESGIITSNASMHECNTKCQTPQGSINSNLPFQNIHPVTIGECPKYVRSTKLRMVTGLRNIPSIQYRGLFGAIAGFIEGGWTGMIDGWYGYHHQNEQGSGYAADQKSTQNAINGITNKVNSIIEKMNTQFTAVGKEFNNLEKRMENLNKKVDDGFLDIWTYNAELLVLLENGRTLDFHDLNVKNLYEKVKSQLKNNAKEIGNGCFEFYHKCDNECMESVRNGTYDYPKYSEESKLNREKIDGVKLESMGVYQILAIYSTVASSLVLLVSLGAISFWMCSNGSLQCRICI
Sequence of Hemagglutinin (Influenza A virus (A/Puerto Rico/8/1934(H1N1)), UniProt P03452) (P03452 whole entry): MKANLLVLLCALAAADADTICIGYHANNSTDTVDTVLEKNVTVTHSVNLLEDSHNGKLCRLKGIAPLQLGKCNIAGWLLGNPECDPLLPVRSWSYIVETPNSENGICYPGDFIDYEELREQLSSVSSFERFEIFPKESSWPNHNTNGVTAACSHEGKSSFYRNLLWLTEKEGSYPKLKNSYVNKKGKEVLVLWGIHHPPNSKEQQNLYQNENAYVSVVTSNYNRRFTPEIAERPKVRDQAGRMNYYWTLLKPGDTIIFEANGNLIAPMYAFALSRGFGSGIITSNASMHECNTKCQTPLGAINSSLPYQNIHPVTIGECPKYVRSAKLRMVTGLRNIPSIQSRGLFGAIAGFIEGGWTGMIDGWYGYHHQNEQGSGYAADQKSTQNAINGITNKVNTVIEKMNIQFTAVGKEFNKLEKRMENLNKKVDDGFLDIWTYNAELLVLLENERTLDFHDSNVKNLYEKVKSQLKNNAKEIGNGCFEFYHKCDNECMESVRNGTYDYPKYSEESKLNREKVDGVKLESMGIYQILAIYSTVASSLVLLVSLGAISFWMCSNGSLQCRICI

With `CC(=O)N[C@H]1[C@H]([C@H](O)[C@H](O)CO)OC(OCCCCC(=O)NCC(=O)N[C@@H](CO)C(=O)NCC(=O)N[C@@H](CO)C(=O)N[C@@H](C)C(=O)N[C@@H](CO)C(=O)NCC(=O)N[C@@H](CO)C(=O)NCC(=O)NCCCCCCNC(=O)c2cc(C(=O)NCCCCCCNC(=O)CNC(=O)[C@H](CO)NC(=O)CNC(=O)[C@H](CO)NC(=O)[C@H](C)NC(=O)[C@H](CO)NC(=O)CNC(=O)[C@H](CO)NC(=O)CNC(=O)CCCCOC3(C(=O)O)C[C@H](O)[C@@H](NC(C)=O)[C@H]([C@H](O)[C@H](O)CO)O3)cc(C(=O)NCCCCCCNC(=O)CNC(=O)[C@H](CO)NC(=O)CNC(=O)[C@H](CO)NC(=O)[C@H](C)NC(=O)[C@H](CO)NC(=O)CNC(=O)[C@H](CO)NC(=O)CNC(=O)CCCCOC3(C(=O)O)C[C@H](O)[C@@H](NC(C)=O)[C@H]([C@H](O)[C@H](O)CO)O3)c2)(C(=O)O)C[C@@H]1O` (some centres not stated) (I: Ac-[X1]GSGSASGSG / II: Ac-[X1]GSGSASGSG / III: Ac-[X1]GSGSASGSG; linker I:C-II:C-III:C via X2) the Kd (Hemagglutinin) was 0.446 µM.
In the case of `CC1(C)CC[C@]2(C(=O)NCCCCc3cn(Cc4cc(Cn5cc(CCCCNC(=O)[C@]67CCC(C)(C)C[C@H]6C6=CC[C@@H]8[C@@]9(C)CC[C@H](O)C(C)(C)[C@@H]9CC[C@@]8(C)[C@]6(C)CC7)nn5)cc(Cn5cc(CCCCNC(=O)[C@]67CCC(C)(C)C[C@H]6C6=CC[C@@H]8[C@@]9(C)CC[C@H](O)C(C)(C)[C@@H]9CC[C@@]8(C)[C@]6(C)CC7)nn5)c4)nn3)CC[C@]3(C)C(=CC[C@@H]4[C@@]5(C)CC[C@H](O)C(C)(C)[C@@H]5CC[C@]43C)[C@@H]2C1`, the CC50 [1] is reported as greater than 100 µM, the inhibition at 100 µM (Influenza A virus [2]) is reported as greater than 80% and the IC50 (Influenza B virus) is reported as 1.87 µM. For the same compound, the selectivity ratio [3] was greater than 53.5, the “inhibition (INH)” value (Influenza A virus [4]) was greater than 90% and the IC50 (Influenza A virus [5]) was 0.23 µM. For the same compound, the Kd [6] was 2.63 µM, the selectivity ratio [7] was greater than 435 and the “inhibition (INH)” value (Influenza A virus [8]) was greater than 90%. It also gave a selectivity ratio [9] greater than 21.8 and an IC50 (Influenza A virus [10]) of 4.58 µM.
